The source of these data is ChEMBL document CHEMBL4393654, “Discovery and Early Clinical Development of an Inhibitor of 5-Lipoxygenase Activating Protein (AZD5718) for Treatment of Coronary Artery Disease” (J Med Chem, 2019).

One assay concerns HepG2. The experiment in a line: Cytotoxicity against human HepG2 cells assessed as reduction in ATP depletion in presence of glucose/galactose. It counts as cell-based.
In assay [1] the test system is Homo sapiens. As to the kind of experiment: Suppression of urine LTE4 level in po dosed human administered as single dose. It counts as functional, organism-based. Put shortly:
(§1)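 Endogenous urinary LTE4 measured relative to baseline in healthy volunteers. Subjects received an oral suspension as single doses of 25–1200 mg, or 60–600 mg once daily for 10 days.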

Assay [2] deals with Canis familiaris. As to the kind of experiment: Ex vivo inhibition of FLAP in po dosed Beagle dog assessed as reduction in ionophore-stimulated LTB4 production. It counts as functional, Canis lupus familiaris.
Assay [3] concerns the target Prostaglandin G/H synthase 1 (Homo sapiens) (UniProt P23219). The experiment in a line: Activity at COX1 in human whole blood assessed as effect on […] production by EIA. It counts as tissue-based.
Assay [4] relates to Canis familiaris. The experiment in a line: Ex vivo reversible inhibition of FLAP in Beagle dog assessed as reduction in ionophore-stimulated LTB4 production at 0.18 mg/kg, po on day1 and 0.09 mg/kg, po on day 3 measured after 48 hrs. It counts as functional, organism-based. The settings on record: Canis lupus familiaris. The procedure, abridged:
(§2)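 Two beagle dogs were given two oral doses 48 h apart: 0.18 mg/kg on day 1 and 0.09 mg/kg on day 3. LTB4 production in calcium ionophore-stimulated blood was followed ex vivo after each dose, including 48 h after the second dose, and compared with baseline.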

Assay [5] concerns Homo sapiens. As to the kind of experiment: Suppression of urine LTE4 level in po dosed human administered daily for 10 days. It counts as functional, organism-based. The procedure, abridged: as §1
Assay [6] addresses T1, Prostaglandin G/H synthase 2 (Homo sapiens) (UniProt P35354).
T1 sequence (whole entry): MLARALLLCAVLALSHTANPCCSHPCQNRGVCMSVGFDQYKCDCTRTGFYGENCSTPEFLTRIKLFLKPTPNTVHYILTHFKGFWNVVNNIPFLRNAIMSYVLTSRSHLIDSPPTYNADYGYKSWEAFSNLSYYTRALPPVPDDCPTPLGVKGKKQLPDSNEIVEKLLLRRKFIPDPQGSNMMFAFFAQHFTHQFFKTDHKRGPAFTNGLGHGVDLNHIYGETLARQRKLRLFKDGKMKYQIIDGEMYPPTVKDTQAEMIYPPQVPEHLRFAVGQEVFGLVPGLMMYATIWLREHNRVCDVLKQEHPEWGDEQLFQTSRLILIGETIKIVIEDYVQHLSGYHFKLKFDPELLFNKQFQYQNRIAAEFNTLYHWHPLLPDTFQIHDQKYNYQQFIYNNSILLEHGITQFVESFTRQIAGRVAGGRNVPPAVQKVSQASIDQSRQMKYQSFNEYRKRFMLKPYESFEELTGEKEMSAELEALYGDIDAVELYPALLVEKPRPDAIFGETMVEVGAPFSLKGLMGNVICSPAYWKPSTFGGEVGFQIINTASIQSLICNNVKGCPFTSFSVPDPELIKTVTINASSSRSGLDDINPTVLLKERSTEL
As to the kind of experiment: Activity at COX2 in human whole blood assessed as effect on LPS-induced PGE2 production preincubated for 15 mins followed by LPS-stimulation and measured after overnight incubation by EIA. It counts as tissue-based.

Assay [7] has as its system Homo sapiens. The experiment in a line: Suppression of calcium ionophore-stimulated LTB4 production in po dosed human blood administered daily for 10 days. It counts as functional, organism-based. Put shortly:
(§3)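 Fresh blood drawn from healthy volunteers dosed with an oral suspension. Single doses were 25–1200 mg (SAD). Multiple dosing was 60, 180, 300 or 600 mg once daily for 10 days (MAD). LTB4 was measured after ex vivo calcium ionophore stimulation, relative to baseline.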

The species entered for the next assay is Canis lupus familiaris. The experiment in a line: Inhibition of FLAP in dog whole blood assessed as reduction in calcium ionophore-stimulated LTB4 production. It counts as tissue-based.
The subject of assay [8] is Homo sapiens. As to the kind of experiment: Suppression of calcium ionophore-stimulated LTB4 production in human assessed as Cmin required to show >80% reduction in plasma LTB4 levels at 60 to 1200 mg, po administered as single dose measured after 24 hrs. It counts as functional.
Assay [9] deals with Canis familiaris. The experiment in a line: Ex vivo inhibition of FLAP in Beagle dog assessed as reduction in ionophore-stimulated LTB4 production at 0.9 mg/kg, po measured within 2.5 hrs relative to control. It counts as functional, Canis lupus familiaris. Put shortly: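 Two beagle dogs were given a single oral dose of 0.9 mg/kg. LTB4 production in calcium ionophore-stimulated blood was followed ex vivo over time and compared with pre-dose baseline.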

The test system of another assay is THP-1. The experiment in a line: Cytotoxicity against human THP1 cells assessed as reduction in cell viability measured after 48 hrs by resazurin assay. Particulars: THP-1, 48 h. It counts as cell-based.
Assay [10] has as its system Canis familiaris. As to the kind of experiment: Ex vivo inhibition of FLAP in Beagle dog assessed as reduction in ionophore-stimulated LTB4 production at 0.02 to 0.2 mg/kg, po administered daily for 3 consecutive days measured 24 hrs post-last dose by LC-MS/MS analysis. Particulars: Canis lupus familiaris. It counts as functional, organism-based. The procedure, abridged: (§4)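 Beagle dogs were given oral doses once daily for 3 consecutive days at 0.02, 0.09 or 0.2 mg/kg (n=3 per dose). Blood was stimulated ex vivo with calcium ionophore, and LTB4 production was measured during dosing and up to 24 h after the last dose. Results were baseline-corrected, plotted with plasma concentration and reported as medians.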

Assay [11] deals with Canis familiaris. The experiment in a line: Ex vivo inhibition of FLAP in Beagle dog assessed as reduction in LTE4 level in urine at 0.02 mg/kg, po administered daily for 3 consecutive days measured 24 hrs post-last dose by colorimetric method relative to control. It counts as functional. The settings on record: Canis lupus familiaris. The procedure, abridged:
(§5)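 Urinary LTE4 was measured at baseline and over the final 24 h of dosing in beagle dogs given oral doses once daily for 3 consecutive days (0.02, 0.09 or 0.2 mg/kg, n=3 per dose). Dogs with baseline uLTE4 below the LOQ were excluded. Inhibition was expressed relative to each dog's own baseline.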

Assay [12] addresses T2, Arachidonate 5-lipoxygenase-activating protein (Homo sapiens) (UniProt P20292).
T2 sequence (whole entry): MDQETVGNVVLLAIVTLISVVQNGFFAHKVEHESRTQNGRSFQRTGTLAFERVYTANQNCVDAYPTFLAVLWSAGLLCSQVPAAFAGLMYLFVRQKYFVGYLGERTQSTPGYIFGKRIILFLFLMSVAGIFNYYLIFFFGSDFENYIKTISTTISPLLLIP
As to the kind of experiment: Inhibition of FLAP in human whole blood assessed as reduction in calcium ionophore-stimulated LTB4 production preincubated for 4 hrs followed by calcium ionophore stimulation and measured after 20 mins by EIA. It counts as tissue-based. The procedure, abridged:
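Fresh human whole blood was incubated with compound for 4 h, then stimulated with calcium ionophore, and LTB4 production was measured as the 5-LO pathway read-out. IC50 was also converted to a free value: IC50 × (Fu/100), where Fu = 100 − human plasma protein binding (%).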

The test system of assay [13] is Homo sapiens. As to the kind of experiment: Suppression of calcium ionophore-stimulated LTB4 production in po dosed human blood administered as single dose. It counts as functional, organism-based. The procedure, abridged: as §3
Assay [14] concerns Canis familiaris. As to the kind of experiment: Ex vivo inhibition of FLAP in Beagle dog assessed as reduction in LTE4 level in urine at 0.09 to 0.2 mg/kg, po administered daily for 3 consecutive days measured 24 hrs post-last dose by colorimetric method. It counts as functional, Canis lupus familiaris. Put shortly: as §5
Assay [15] concerns Canis familiaris. The experiment in a line: Ex vivo inhibition of FLAP in po dosed Beagle dog assessed as reduction in ionophore-stimulated LTB4 production administered daily for 3 consecutive days measured during compound dosing by LC-MS/MS analysis. It counts as functional, organism-based. The settings on record: Canis lupus familiaris. The procedure, abridged: as §4
Assay [16] relates to Canis familiaris. As to the kind of experiment: Ex vivo inhibition of FLAP in Beagle dog assessed as reduction in ionophore-stimulated LTB4 production at 0.18 mg/kg, po on day1 and 0.09 mg/kg, po on day 3 measured after 4 to 9 hrs relative to control. It counts as functional, Canis lupus familiaris. Put shortly:
as §2

Active and inactive are the calls of the source. The rule behind the calls is not given here.

Chain of Prostaglandin G/H synthase 1 (Homo sapiens) (P23219 whole entry): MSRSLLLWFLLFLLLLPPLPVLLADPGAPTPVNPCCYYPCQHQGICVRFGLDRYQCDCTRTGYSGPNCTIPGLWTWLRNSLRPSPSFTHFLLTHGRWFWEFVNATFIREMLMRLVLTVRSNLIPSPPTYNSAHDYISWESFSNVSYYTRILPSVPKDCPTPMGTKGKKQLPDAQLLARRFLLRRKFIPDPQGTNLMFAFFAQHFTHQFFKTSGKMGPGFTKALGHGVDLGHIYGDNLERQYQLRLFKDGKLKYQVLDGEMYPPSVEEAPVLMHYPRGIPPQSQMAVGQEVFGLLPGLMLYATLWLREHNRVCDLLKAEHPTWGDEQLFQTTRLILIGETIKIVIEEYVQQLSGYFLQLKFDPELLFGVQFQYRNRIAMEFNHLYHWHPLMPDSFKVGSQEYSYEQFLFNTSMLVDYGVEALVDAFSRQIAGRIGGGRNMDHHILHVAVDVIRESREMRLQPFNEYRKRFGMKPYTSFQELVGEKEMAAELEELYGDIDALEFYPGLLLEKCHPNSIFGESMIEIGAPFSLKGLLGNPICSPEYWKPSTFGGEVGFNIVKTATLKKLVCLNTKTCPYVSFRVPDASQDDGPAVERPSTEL

With `Cc1cc(-c2ccc(C(=O)[C@@H]3CCCC[C@H]3C(=O)Nc3cnn4c3C(=O)NCC4)cc2)n[nH]1`, the IC50 in the assay on HepG2 and with THP-1 was > 250 µM each time. The Activity result with Homo sapiens [1], with Homo sapiens [5], in the assay on Homo sapiens [7] and in the assay on Homo sapiens [13] was “Dose-dependent effect” each time. Besides, the fIC50 with Canis familiaris [2] was found to be 0.1 nM; in the assay listed under Canis lupus familiaris, 1 nM; in [12], 2 nM. Moreover, the result in [3] and in assay [6] was inactive. Besides, the inhibition entry in the assay on Canis familiaris [4] is “Active”. Further, the Cmin in the assay on Homo sapiens [8] was >15 nM. In addition, the “%max” value in the assay on Canis familiaris [9] and in the assay with Canis familiaris [16] was >90% in each case. In the assay with Canis familiaris [10], the inhibition result is “inactive”. The inhibition in vivo at 0.02 mg/kg in the assay with Canis familiaris [11] was determined as 60%. Besides, in the assay on Canis familiaris [14], the “inhibition (INH)” value is on record as 100%. Further, the inhibition entry in the assay with Canis familiaris [15] was “Dose-dependent effect”.
